The nature of assay [1]: inhibitors of TNFa-induced NFkB p65 translocation, primary screen, imaging, HUVEC, MLSMR starter and 10KST1 sets (AID 438;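 active means inhibition above 20% together with a positive visual image hit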;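 further: compound added about 3h40 before a 20 min TNFalpha stimulation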;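 on inhibition: signal is the nuclear over cytoplasmic p65 intensity ratio per well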). The note with it: HUVEC TNFa-induced p65 nuclear translocation; cell count: measured here: nuclei count (cytotoxicity indicator), at 2.08 µM; inhibition: at 2 µM, stronger effect = higher value, 0% TNFa-plus-vehicle, 100% no-TNFa wells.
Assay [2] can be described thus: reduction of polyQ htt aggregates in cells – imaging, exon1htt(103Q)mCFP cells, high-content imaging, primary screen (AID 483;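 active means visual image review flags a hit and inhibition of aggregation exceeds 20%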;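 further: compound exposure lasted 3 days before fixation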;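 on nuclei count: percent of the per-plate median nuclei count of sample wells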). The conditions noted are these: exon1htt(103Q)mCFP cell line, aggregate imaging, at 2 µM; inhibition of aggregation: stronger effect = higher value; nuclei count: measured here: cell count, toxicity.
Assay [3] can be described thus: endothelial E-selectin expression blockers – imaging, HUVEC, immunofluorescence, MLSMR starter and 10KST1 sets, primary screen (AID 487).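 On inhibition: signal is fraction of cell area covered by stained E-selectin grains.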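 On nuclei count: 100% = median nuclei count of all wells on the same plate.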 The note with it: HUVEC TNFalpha-induced E-selectin immunofluorescence imaging, at 2 µM; inhibition: stronger effect = higher value; nuclei count: measured here: cell number, toxicity.
Assay [4] addresses Voltage-gated potassium channel subunit beta-2 (Rattus norvegicus) (UniProt P62483). The assay is described as follows: inhibitors of rat Kvbeta2 reductase activity – biochemical, NADPH fluorescence, primary screen (AID 622;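 active means fluorescence slope higher than the sample average by over 3 SD, cut at about -0.22 in these data, passing the limit was not always enough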;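 further: slope of raw intensity against log time taken from 70 to 1610 s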). The conditions noted are these: recombinant KvBeta, 4-cyanobenzaldehyde reduction, at 10 µM, stronger effect = higher value.
Assay [5] shares this target. The assay is described as follows: enhancers of rat Kvbeta2 NADPH turnover – biochemical, NADPH fluorescence, primary screen (AID 623;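 active means NADPH fluorescence slope more negative than the mean of all samples by about 3 SD, 99.7% confidence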;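 further: fluorescence intensity change per second fitted from 20 to 320 s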). The conditions noted are these: Recombinant KvBeta, NADPH fluorescence decrease slope, 10 min; at 10 µM; stronger effect = lower value.
Assay [6] has as its target Alpha-2C adrenergic receptor (Homo sapiens) (UniProt P18825). As to the kind of experiment: compounds altering alpha2C-coupled GIRK flux – cell-based, HEK293 alpha2C/GIRK1/2, thallium flux, primary screen (AID 624;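 active means fluorescence slope after compound addition differing from the mean of all screened samples at 99.7% confidence, in either direction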;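 further: slope of fluorescence ratio to pre-addition baseline per second over 15 to 24 s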). The note with it: thallium flux BTC fluorescence, at 10 µM, actives lie on both sides.
The nature of assay [7]: inhibitors of larval lipid processing in zebrafish, primary screen, whole organism, PED6 fluorescence, gall bladder and intestine (AID 686;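 active means a full or partial loss of lipid-probe fluorescence in the fish gall bladder, intestine or both, judged by eye; inactive means no fluorescence loss, or compound toxic to the fish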;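 further: larvae 5 to 7 days old with five fish per well; signal comes from phospholipase A2 cleavage of quenched PED6 carried via bile; overnight exposure to compound and PED6 before scoring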). The note with it: Zebrafish larvae PED6 lipid processing, fluorescence scoring; screened at 20 µM (by protocol). In outline:
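System: live zebrafish larvae aged 5-7 days, whole organism; measure: graded gall bladder and intestinal fluorescence inhibition per well; incubation: overnight exposure; reagent: ingested quenched lipid PED6 at 100 nM; signal: By-eye fluorescence microscopy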

A short description of assay [8]: blockers of RIG-like receptor reporter activation – cell-based, Sendai virus stimulus, luciferase, 10K MLSCN set, TLR/RLR signaling modifier project, primary screen (AID 602276;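 active means inhibition at or above 50% at 10 µM; inactive means inhibition below 50%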;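 further: firefly luciferase from ISG56 promoter only with Renilla not read in this screen; 0% = Sendai virus plus DMSO and 100% = medium plus DMSO without virus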). The conditions noted are these: HEK293 RL24 IRF3 luciferase reporter, at 10 µM, stronger effect = higher value. (In a reporter assay the amount or activity of a reporter protein is the signal.)
A short description of assay [9]: TLR3 IRF3 reporter activation blockers – cell-based, poly I:C stimulus, luciferase, 10K MLSCN set, primary screen (AID 602277;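 active means inhibition of the reporter signal at or above 50%; inactive means inhibition below 50%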). The note with it: HEK293-TLR3 RL24 IRF3 luciferase reporter, at 10 µM, stronger effect = higher value.

Molecules are shown by their SMILES. Activity calls are given as the source filed them.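 How the source made its calls, unless noted: active means visually confirmed hit in the image check and inhibition above 20%; inconclusive means visually confirmed hit but inhibition not above 20%; inactive means no visual hit in the image check.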

Usually inhibition stands for the relative decrease from the control value, in per cent.

Alpha-2C adrenergic receptor (Homo sapiens), sequence (P18825 whole entry, looked up): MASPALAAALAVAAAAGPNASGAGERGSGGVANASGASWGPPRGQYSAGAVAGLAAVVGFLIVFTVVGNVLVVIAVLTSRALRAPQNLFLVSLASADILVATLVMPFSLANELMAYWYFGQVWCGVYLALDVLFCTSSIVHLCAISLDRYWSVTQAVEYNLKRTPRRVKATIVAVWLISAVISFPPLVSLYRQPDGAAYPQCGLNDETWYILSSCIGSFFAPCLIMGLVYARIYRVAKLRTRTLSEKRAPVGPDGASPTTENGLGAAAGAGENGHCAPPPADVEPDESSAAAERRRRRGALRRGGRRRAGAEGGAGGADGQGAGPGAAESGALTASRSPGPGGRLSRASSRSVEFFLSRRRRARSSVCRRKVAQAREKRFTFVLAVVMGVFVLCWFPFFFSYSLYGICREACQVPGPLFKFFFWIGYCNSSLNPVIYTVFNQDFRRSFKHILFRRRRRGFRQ
Voltage-gated potassium channel subunit beta-2 (Rattus norvegicus), sequence (P62483 whole entry, looked up): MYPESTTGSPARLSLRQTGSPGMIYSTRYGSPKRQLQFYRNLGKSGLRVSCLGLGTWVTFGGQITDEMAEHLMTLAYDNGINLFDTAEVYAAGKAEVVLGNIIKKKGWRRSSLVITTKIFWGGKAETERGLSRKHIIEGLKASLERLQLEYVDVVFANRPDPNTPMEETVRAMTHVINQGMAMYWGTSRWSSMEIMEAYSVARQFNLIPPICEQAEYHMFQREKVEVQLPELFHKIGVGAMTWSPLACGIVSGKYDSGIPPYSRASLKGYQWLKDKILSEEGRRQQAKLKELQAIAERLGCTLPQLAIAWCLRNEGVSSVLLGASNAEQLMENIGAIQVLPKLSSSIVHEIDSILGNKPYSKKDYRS

As for `O=C(c1cc2nc(-c3ccco3)cc(C(F)(F)F)n2n1)N1CCN(c2ccccn2)CC1`, the cell count in assay [1] came to 746. For the same compound, the inhibition in [1] is -10.5% (inactive); in [3] it was 32.7% (inactive); in assay [8], 10.1% (inactive); in assay [9], -6.91% (inactive). In addition, the inhibition of aggregation in assay [2] is 2.8% (inactive). The nuclei count amounted to 101% in assay [2] and 107% in assay [3]. Also, in [4], the fluorescence slope was -0.357 (inactive). The NADPH fluorescence slope in assay [5] was -6.7e-05 (inactive). The slope in assay [6] was 0.00309 (inactive). Further, the call in [7] was inactive.

With `CN(C)C(=O)CN(C)S(=O)(=O)c1ccc(Cl)cc1`, the cell count in [1] was found to be 447. The inhibition in [1] is 8.7% (inactive); in assay [3], -2.4% (inactive); in assay [8], 7.26% (inactive); in assay [9] it was 6.1% (inactive). Also, in [2], the inhibition of aggregation was 10.6% (inactive). The nuclei count in assay [2] came to 93.2%; in assay [3], 113%. Also, the fluorescence slope in assay [4] is -0.416 (inactive). The NADPH fluorescence slope in assay [5] is -1.2e-05 (inactive). For the same compound, in assay [6], the slope was 0.00557 (inactive). Further, the outcome in [7] was inactive.

Take `Cc1cccn2c(=O)c3cc(C(=O)N4CCCc5ccccc54)n(C)c3nc12`: the cell count in assay [1] was 232. The inhibition in assay [1] was 15.9% (inactive); in assay [3], 29.9% (inactive); in [8], 6.77% (inactive); in assay [9], 17.7% (inactive). Further, the inhibition of aggregation in [2] was 10.9% (inactive). Moreover, the nuclei count in assay [2] came out at 98.7%; in assay [3], 96%. The fluorescence slope in [4] is -0.556 (inactive). Also, the NADPH fluorescence slope in assay [5] was -3.1e-05 (inactive). The slope in [6] was 0.00631 (inactive).

Regarding `Cc1ccc(S(=O)(=O)NCC(=O)OCC(=O)Nc2ncc(Cl)cc2Cl)cc1`, the cell count in [1] is 412. The inhibition is -0.4% (inactive) in assay [1], -42.3% (inactive) in assay [3], 17.2% (inactive) in assay [8] and 25.7% (inactive) in assay [9]. Moreover, the inhibition of aggregation in assay [2] was -19.2% (inactive). For the same compound, the nuclei count in assay [2] was 115%; in assay [3] it was 114%. Moreover, the fluorescence slope in assay [4] was -0.465 (inactive). The NADPH fluorescence slope in assay [5] was -4.6e-05 (inactive). Further, in assay [6], the slope was 0.00472 (inactive). Further, the call in [7] was inactive.

Take `COc1ccc(CNC(=O)C(c2ccco2)N(Cc2cccs2)C(=O)Cc2cccs2)cc1` (stereo unspecified): the cell count in assay [1] was 658. For the same compound, the inhibition is 9.5% (inactive) in assay [1], -44.5% (inactive) in assay [3], 13.1% (inactive) in assay [8] and 28.3% (inactive) in assay [9]. For the same compound, in assay [2], the inhibition of aggregation was -14.3% (inactive). In addition, the results for the nuclei count in assay [2] and in assay [3] were 107% and 105%, respectively. Further, the fluorescence slope in assay [4] is -0.6 (inactive). In addition, in [5], the NADPH fluorescence slope was -8.4e-06 (inactive). Besides, the slope in assay [6] is 0.00565 (inactive).

In the case of `CO/C([O-])=N/c1c[n+](-c2ccc(C)cc2)no1`, the cell count in assay [1] came to 711. Further, the inhibition was -18.1% (inactive) in assay [1], -3.6% (inactive) in [3], -8.44% (inactive) in assay [8] and -40% (inactive) in assay [9]. Besides, the inhibition of aggregation in [2] was -9.2% (inactive). Besides, the results for the nuclei count in assay [2] and in assay [3] were 104% and 113%, respectively. Also, the fluorescence slope in [4] was -0.471 (inactive). Besides, the NADPH fluorescence slope in [5] was -4.7e-05 (inactive). Also, the slope in assay [6] is 0.00685 (inactive).

`FC(F)Oc1cccc2cccnc12`: the cell count in [1] is 538. For the same compound, the inhibition is -5.8% (inactive) in [1], 67.2% (active) in [3], 10.2% (inactive) in assay [8] and 9.81% (inactive) in assay [9]. Moreover, in assay [2], the inhibition of aggregation was -5.4% (inactive). In addition, the nuclei count in assay [2] was 103%; in assay [3], 82.3%. Also, the fluorescence slope in assay [4] was -0.345 (inactive). Further, in [5], the NADPH fluorescence slope is -1.3e-05 (inactive). Moreover, the slope in assay [6] was 0.00451 (inactive). In assay [7], the outcome was inactive.

On to `COc1ccc(NC(=O)Nc2ccccc2C)c(OC)c1`, for which, in assay [1], the cell count was found to be 371. For the same compound, the inhibition is 1.5% (inactive) in [1], -31.1% (inactive) in assay [3], 6.08% (inactive) in [8] and 12.1% (inactive) in [9]. Also, the inhibition of aggregation in [2] is -3.2% (inactive). Besides, the nuclei count in assay [2] came out at 107%; in assay [3], 116%. For the same compound, in assay [4], the fluorescence slope was -0.379 (inactive). Also, the NADPH fluorescence slope in [5] was -7.9e-05 (inactive). Moreover, the slope in assay [6] was 0.00603 (inactive). Further, the call in assay [7] was inactive.

`COc1ccc(C(=O)c2coc3ccc(O)c(CN4CCCCC4)c23)cc1`: the cell count in assay [1] turned out to be 828. Besides, the inhibition is -6.8% (inactive) in assay [1], -25.2% (inactive) in assay [3], -9.24% (inactive) in assay [8] and -15.8% (inactive) in assay [9]. Moreover, the inhibition of aggregation in assay [2] is -9.1% (inactive). The nuclei count was found to be 108% in [2] and 112% in [3]. Further, the fluorescence slope in assay [4] was -0.597 (inactive). Moreover, the NADPH fluorescence slope in assay [5] is -1.2e-05 (inactive). In assay [6], the slope was 0.00458 (inactive).

For `CC1(C)CC(=O)C2=C(C1)Nc1ccccc1N=C2`, the cell count in assay [1] was 759. Also, the inhibition in [1] is -6.9% (inactive); in assay [3], 40.8% (inactive); in assay [8], -4.26% (inactive); in assay [9], -38.2% (inactive). In addition, in [2], the inhibition of aggregation was 11.9% (inactive). The figures for the nuclei count in assay [2] and in [3] were 104% and 94.5%, respectively. The fluorescence slope in assay [4] is -0.483 (inactive). In addition, the NADPH fluorescence slope in [5] is -5.6e-05 (inactive). Besides, the slope in assay [6] is 0.00436 (inactive). For the same compound, the outcome in assay [7] was inactive.

For `CC(C)(C)NC(=O)CN(Cc1cccs1)C(=O)c1csnn1`, the cell count in assay [1] was 570. Besides, the inhibition is 12.9% (inactive) in assay [1], 20.6% (inactive) in [3], 11.9% (inactive) in assay [8] and 16.1% (inactive) in assay [9]. Moreover, in assay [2], the inhibition of aggregation is 34.6% (active). In addition, the nuclei count turned out to be 85% in [2] and 89.9% in assay [3]. Besides, in assay [4], the fluorescence slope is -0.431 (inactive). Further, in assay [5], the NADPH fluorescence slope was -4.2e-05 (inactive). The slope in assay [6] was 0.00455 (inactive). For the same compound, the compound was called inactive in assay [7].

As to `CN1CC(=O)N(CC(=O)NCCc2ccc(F)cc2)c2ccccc2C1=O`, the cell count in assay [1] was determined as 214. Moreover, the inhibition in assay [1] is 21% (inactive); in assay [3], -1.2% (inactive); in [8] it was 10.8% (inactive); in [9] it was 9.93% (inactive). The inhibition of aggregation in assay [2] was 16.8% (inactive). For the same compound, the nuclei count in assay [2] came out at 110%; in [3], 90.4%. In assay [4], the fluorescence slope is -0.602 (inactive). For the same compound, the NADPH fluorescence slope in assay [5] was -2.2e-05 (inactive). Moreover, in assay [6], the slope was 0.0102 (inactive).

Consider `CC(=O)Nc1c(O)n(C)c2ccccc12`, for which, in [1], the cell count amounted to 638. Besides, the inhibition in assay [1] is -24.1% (inactive); in assay [3] it was 25.2% (inactive); in assay [8], -8.37% (inactive); in assay [9], 2.01% (inactive). In assay [2], the inhibition of aggregation was 4.1% (inactive). The nuclei count in assay [2] came to 104%; in [3], 100%. In addition, the fluorescence slope in assay [4] was -0.445 (inactive). The NADPH fluorescence slope in assay [5] was 3.6e-05 (inactive). Further, the slope in [6] is 0.00514 (inactive). Also, in assay [7], the result was inactive.

These data come from PubChem BioAssay.
